Test results from ChEMBL document CHEMBL1126893, “Synthesis and CLOGP correlation of imidooxy anticonvulsants” (J Med Chem, 1993).

What was measured:
Format in all cases: functional
Mus musculus [1] = experiment: Time of peak effect of toxicity of compound was measured by both MES and sc Met test in mice
How it was run: (§1)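 Phase II quantification in mice after ip dosing. ED50 (scMet or MES) measured at the time of peak effect. TD50 (rotorod neurologic deficit) measured at the time of peak neurologic deficit. Medians and 95% confidence limits by the Litchfield-Wilcoxon method. Protective index = TD50/ED50. Time of peak effect determined in the MES or scMet test.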

Mus musculus [2] = experiment: Time of peak effect of activity of compound was measured by both MES and sc Met test in mice; how it was run: as §1
Mus musculus [3] = experiment: Anticonvulsant activity was measured by maximal electroshock test on mice at 4 hr at the dose of 300 mg/kg; number of animals protected/number of animals tested, 0/1
Mus musculus [4] = experiment: Anticonvulsant activity was measured by rotarod toxicity teston mice at 0.50 hr at the dose of 50 mg/kg; number of animals protected/number of animals tested 0/4
Mus musculus [5] = experiment: Anticonvulsant activity was measured by rotarod toxicity test on mice at 4 hr at the dose of 50 mg/kg; number of animals protected/number of animals tested 0/4
Mus musculus [6] = experiment: Anticonvulsant activity was measured by maximal electroshock test on mice at 4 hr at the dose of 50 mg/kg; number of animals protected/number of animals tested 0/4
Mus musculus [7] = experiment: Anticonvulsant activity was measured by maximal electroshock test on mice at 30 min at the dose of 300 mg/kg; number of animals protected/number of animals tested, 1/1
Mus musculus [8] = experiment: Anticonvulsant activity was measured by maximal electroshock test on mice at 0.50 hr at the dose of 50 mg/kg; number of animals protected/number of animals tested 0/4
Mus musculus [9] = experiment: Anticonvulsant activity was measured by subcutaneous pentylenetetrazole test on mice at 0.50 hr at the dose of 50 mg/kg; number of animals protected/number of animals tested 0/4
Mus musculus [10] = experiment: Anticonvulsant activity was measured by maximal electroshock test on mice at 4 hr at the dose of 100 mg/kg; number of animals protected/number of animals tested, 0/3
Mus musculus [11] = experiment: Anticonvulsant activity was measured by rotarod toxicity test on mice at 1 hr at the dose of 50 mg/kg; number of animals protected/number of animals tested 0/4
Mus musculus [12] = experiment: Anticonvulsant activity was measured by rotarod toxicity teston mice at 0.25 hr at the dose of 50 mg/kg; number of animals protected/number of animals tested 0/4
Mus musculus [13] = experiment: Anticonvulsant activity was measured by rotarod toxicity test on mice at 30 min at the dose of 300 mg/kg; number of animals protected/number of animals tested, 4/4
Mus musculus [14] = experiment: Anticonvulsant activity was measured by subcutaneous pentylenetetrazole test on mice at 4 h at the dose of 300 mg/kg; number of animals protected/number of animals tested, 0/1
Mus musculus [15] = experiment: Anticonvulsant activity was measured by rotarod toxicity test on mice at 4 hr at the dose of 100 mg/kg; number of animals protected/number of animals tested 0/4
Mus musculus [16] = experiment: Anticonvulsant activity was measured by rotarod toxicity test on mice at 2 hr at the dose of 50 mg/kg;number of animals protected/number of animals tested 0/4
Mus musculus [17] = experiment: Anticonvulsant activity was measured by subcutaneous pentylenetetrazole test on mice at 30 min at the dose of 300 mg/kg; number of animals protected/number of animals tested, 1/1
Mus musculus [18] = experiment: Anticonvulsant activity was measured by maximal electroshock test on mice at 30 min at the dose of 100 mg/kg; number of animals protected/number of animals tested, 2/3
Mus musculus [19] = experiment: Anticonvulsant activity was measured by subcutaneous pentylenetetrazole test on mice at 4 hr at the dose of 100 mg/kg; number of animals protected/number of animals tested, 0/3
Mus musculus [20] = experiment: Anticonvulsant activity was measured by maximal electroshock test on mice at 1 hr at the dose of 50 mg/kg; number of animals protected/number of animals tested 1/4
Mus musculus [21] = experiment: Anticonvulsant activity was measured by subcutaneous pentylenetetrazole test on mice at 30 min at the dose of 100 mg/kg; number of animals protected/number of animals tested, 0/1
Mus musculus [22] = experiment: Anticonvulsant activity was measured by rotarod toxicity test on mice at 4 hr at the dose of 300 mg/kg; number of animals protected/number of animals tested, 2/2
Mus musculus [23] = experiment: Anticonvulsant activity was measured by maximal electroshock test on mice at 0.25 hr at the dose of 50 mg/kg; number of animals protected/number of animals tested 0/4
Mus musculus [24] = experiment: Anticonvulsant activity was measured by rotarod toxicity test on mice at 30 min at the dose of 100 mg/kg; number of animals protected/number of animals tested, 0/8
Mus musculus [25] = experiment: Anticonvulsant activity was measured by maximal electroshock test on mice at 2 hr at the dose of 50 mg/kg; number of animals protected/number of animals tested 0/4
Mus musculus [26] = experiment: Anticonvulsant activity was measured by rotarod toxicity test on mice at 30 min at the dose of 300 mg/kg; number of animals protected/number of animals tested 1/4
Mus musculus [27] = experiment: Elevation of threshold for electroshock induced seizures in mice was measured by ip administration after 0.5 hr at the dose of 200 mg/kg; No. of mice protected/no tested 5/12; details: route intraperitoneal
Mus musculus [28] = experiment: Anticonvulsant activity was measured by maximal electroshock test on mice at 0.25 hr at the dose of 100 mg/kg; number of animals protected/number of animals tested 0/2
Mus musculus [29] = experiment: Anticonvulsant activity was measured by rotarod toxicity test on mice at 4 h at the dose of 300 mg/kg; number of animals protected/number of animals tested 0/2
Mus musculus [30] = experiment: Anticonvulsant activity was measured by rotarod toxicity teston mice at 0.25 hr at the dose of 100 mg/kg; number of animals protected/number of animals tested 0/2
Mus musculus [31] = species on record: Mus musculus; experiment: ED50 value of compound was expressed as dose protecting 50% of mice from tonic hind limb extension; details: Hindlimb
How it was run: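 Maximal electroshock test in male CF1 mice (23-34 g). Compound given as a 0.5% methylcellulose suspension ip or po, with testing at 0.5 h after several doses. Endpoint is protection from tonic hind limb extension.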

Mus musculus [32] = experiment: Effective dose was measured in mouse by subcutaneous pentylenetetrazole method by ip administration.; how it was run: as §1
Mus musculus [33] = experiment: Elevation of threshold for electroshock induced seizures in mice was measured by ip administration after 0.5 hr at the dose of 250 mg/kg; No. of mice protected/no tested 5/8; details: route intraperitoneal
Mus musculus [34] = experiment: Anticonvulsant activity was measured by maximal electroshock test on mice at 4 h at the dose of 300 mg/kg; number of animals protected/number of animals tested 1/1
Mus musculus [35] = experiment: Elevation of threshold for electroshock induced seizures in mice was measured by ip administration after 0.5 hr at the dose of 150 mg/kg; No. of mice protected/no tested 3/12; details: route intraperitoneal
Mus musculus [36] = experiment: Anticonvulsant activity was measured by subcutaneous pentylenetetrazole test on mice at 4 hr at the dose of 300 mg/kg; number of animals protected/number of animals tested 1/1
Mus musculus [37] = species on record: Mus musculus; experiment: Protective index (TD50/ED50) value in scMET test in mice; how it was run: as §1
Mus musculus [38] = experiment: Effective dose was measured in mouse by maximal electroshock method by ip administration.; how it was run: as §1
Mus musculus [39] = experiment: Anticonvulsant activity was measured by subcutaneous pentylenetetrazole test on mice at 30 min at the dose of 300 mg/kg; number of animals protected/number of animals tested 1/1
Mus musculus [40] = experiment: Elevation of threshold for electroshock induced seizures in mice was measured by ip administration after 0.5 hr at the dose of 100 mg/kg; No. of mice protected/no tested 1/12; details: route intraperitoneal
Mus musculus [41] = species on record: Mus musculus; experiment: Protective index (TD50/ED50) value in MES test in mice
Mus musculus [42] = experiment: Anticonvulsant activity was measured by maximal electroshock test on mice at 30 min at the dose of 300 mg/kg; number of animals protected/number of animals tested 1/1
Mus musculus [43] = experiment: Anticonvulsant activity was measured by rotarod toxicity test on mice at 1 hr at the dose of 100 mg/kg; number of animals protected/number of animals tested 0/2

CCC1(c2ccccc2)C(=O)NC(=O)NC1=O [PHENOBARBITAL]
TPE (Mus musculus [1]): 0.5 | TPE (Mus musculus [2]): 1 toxicity

O=C1CC2(CCCC2)C(=O)N1OCc1cccc(Cl)c1
Ratio (Mus musculus [3]): 0 | Ratio (Mus musculus [4]): 0 | Ratio (Mus musculus [5]): 0 | Ratio (Mus musculus [6]): 0 | Ratio (Mus musculus [7]): 1 | Ratio (Mus musculus [8]): 0 | Ratio (Mus musculus [9]): 0 | Ratio (Mus musculus [10]): 0 | Ratio (Mus musculus [11]): 0 | Ratio (Mus musculus [12]): 0 | Ratio (Mus musculus [13]): 4 | Ratio (Mus musculus [14]): 0 | Ratio (Mus musculus [15]): 0 | Ratio (Mus musculus [16]): 0 | Ratio (Mus musculus [17]): 1 | Ratio (Mus musculus [18]): 2 | Ratio (Mus musculus [19]): 0 | Ratio (Mus musculus [20]): 1 | Ratio (Mus musculus [21]): 0 | Ratio (Mus musculus [22]): 2 | Ratio (Mus musculus [23]): 0 | Ratio (Mus musculus [24]): 0 | Ratio (Mus musculus [25]): 0

O=C1CC2(CCCC2)C(=O)N1OCc1ccc(Cl)cc1Cl
Ratio (Mus musculus [26]): 1 | Protection (Mus musculus [27]): 41.7% | Ratio (Mus musculus [28]): 0 | Ratio (Mus musculus [29]): 0 | Ratio (Mus musculus [30]): 0 | ED50 (Mus musculus [31]): 216 mg/kg | ED50 (Mus musculus [32]): 190 mg/kg | Protection (Mus musculus [33]): 62.5% | Ratio (Mus musculus [34]): 1 | Protection (Mus musculus [35]): 25% | TPE (Mus musculus [1]): 0.5 | TPE (Mus musculus [2]): 1 | Ratio (Mus musculus [36]): 1 | PI (Mus musculus [37]): 1.9 | ED50 (Mus musculus [38]): 241 mg/kg | Ratio (Mus musculus [39]): 1 | Protection (Mus musculus [40]): 8.33% | PI (Mus musculus [41]): 1.5 | Ratio (Mus musculus [42]): 1 | Ratio (Mus musculus [43]): 0
